Screens: PubChem BioAssay, several laboratories
An excerpt weighted towards active compounds, which were near 4.2% of everything screened.
Hep lipid drop – modulators of hepatic lipid droplet formation; AML12 mouse hepatocytes, oleate lipid droplets, BODIPY imaging; inhibition, % at 6.5 µM; 240,000 compounds, 0.4% hits;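 active = lipid droplet intensity inhibited by at least 50%, with more than 500 cells counted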
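Technique: fluorescence imaging, 20x objective, two fields per well / Assay system: AML12 hepatocytes (mouse) / Measure: % inhibition of lipid droplet signal / Doses: 6.5 µM single-point dosing / Incubation: overnight exposure / Reagent: 100 µM oleic acid challenge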
ANO1 block – blocks the mouse calcium-activated chloride channel TMEM16A. Q8BHY3. HEK293 TMEM16A/YFP iodide influx fluorescence, ionomycin. normalized B-score (activity score, 25-100; higher = stronger inhibition) at 10 µM. 310,000 compounds, 1.2% hits. AID 588511;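 active = ratio plate-corrected score three or more library SD toward inhibition, starting fluorescence score within five deviations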;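 also: score derived from kinetic fluorescence span divided by baseline fluorescence per well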
CHOP inhibitor – CHOP inhibition in unfolded protein response; 220,000 compounds, 3.8% hits; CHO-K1 CHOP-promoter luciferase, tunicamycin-induced, 15-18 h; inhibition, % at 10 µM;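 active = compounds that reduced the stress-induced luciferase reporter signal by more than about 70% of percent inhibition, limit read from the data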;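 also: 0% = tunicamycin plus vehicle and 100% = wells without tunicamycin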
UPR XBP1 act – activators of adaptive arm of unfolded protein response (XBP1) | activation, % at 20 µM | 330,000 compounds, 0.33% hits | CHO-XBP1 luciferase reporter, IRE1-XBP1 UPR activation, luminescence; percent of tunicamycin response, DMSO as zero;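 active = versus positive control, 20 µM dose yields 30% or more activation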;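 also: 100% = tunicamycin at 10 µg/mL and 0% = DMSO only wells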
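Material: CHO cell line with stable XBP1 luciferase reporter; buffer or medium: F12 medium containing 10% fetal bovine serum; compound: single point, 20 µM final compound, 1% DMSO; incubation: 6 h treatment, 37 °C; measured by: glow luminescence from Steady-Glo reagent; evaluation: activation, % of tunicamycin; control set: tunicamycin high, DMSO low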
TMEM16A act – mouse TMEM16A channel activation, primary screen; Q8BHY3; HEK293 TMEM16A/YFP-H148Q/I152L, iodide quench fluorescence; hits give low values; B-score at 10 µM; 340,000 compounds, 0.3% hits; AID 623877;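 active = fluorescence-ratio B-score plate-corrected deviation score at least 3 library SD below zero, with starting fluorescence score within 5 deviations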;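 also: channel opened by trigger with iodide after compound preincubation; score built on the fluorescence ratio of max minus min over baseline; more negative score means more quench and so TMEM16A activation or potentiation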
UPR CHOP act – activators of apoptotic arm of unfolded protein response (CHOP); CHO-CHOP luciferase reporter, UPR activation, luminescence; percent of tunicamycin response over DMSO baseline; activation, % at 10 µM; 330,000 compounds, 0.34% hits; AID 449763;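 active = at 10 µM dose, activation of 40% or more, normalized to positive control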;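 also: 100% = tunicamycin at 10 µg/mL and 0% = DMSO alone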
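Evaluation: % reporter activation, DMSO baseline versus tunicamycin full activation; System: CHO-CHOP luciferase reporter cell line; Input: 500 cells/well; Incubation: 6 h compound treatment, 37 °C; Measured by: Steady-Glo luciferase luminescence; Dosing: one dose, 10 µM in 0.5% DMSO; Buffer or medium: F12 medium, 10% FBS; Benchmarks: positive tunicamycin 10 µg/mL, negative DMSO alone.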
TMEM16A reconf – reconfirmed blocker of mouse TMEM16A calcium-activated chloride channel. inhibition, % at 10 µM. shares compounds with ANO1 block. 2,300 compounds, 39% hits. HEK293 TMEM16A/YFP-H148Q, iodide quench fluorescence; ionomycin added to raise cell calcium. AID 652189;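 active = mean duplicate percent inhibition, scaled so buffer wells are 0 and the reference blocker 100, over three buffer SD above buffer mean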
TMEM16A Ca cntr – calcium mobilization counter-screen hit for TMEM16A inhibitor series. shares compounds with ANO1 block. 2,300 compounds, 2% hits. TMEM16A/YFP HEK293, Fluo4 calcium mobilization. calcium response (% of ionomycin), % at 10 µM. AID 652231;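 active = duplicate-averaged calcium signal over 20% of the ionomycin maximum, relative to buffer baseline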;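 also: each well's signal is peak minus trough fluorescence divided by its pre-addition baseline; 0% = buffer wells and 100% = ionomycin wells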
YFP-HEK293 quench – parental YFP-HEK293 iodide quench counter-screen activity. ionomycin. shares compounds with ANO1 block. 2,300 tested, under 10 active. YFP ratio F(max-min)/F0 at 10 µM. AID 652233;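 active = yellow fluorescent protein signal ratio exceeding the buffer control mean by over 5 SD of those controls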;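 also: ratio is mean of duplicate wells from kinetic YFP trace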
ClC-1 inh – selectivity of TMEM16A inhibitors: inhibition of rat ClC-1 chloride channel | shares compounds with ANO1 block | AID 652236 | ratio percent, % at 10 µM | 2,300 tested, under 10 active | CHO ClC-1-YFP, iodide influx fluorescence quench; iodide control reads 0, buffer control 100;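 active = duplicate-mean ratio percent above the mean of iodide-only control wells, which defines zero, plus 5 of their SD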;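 also: higher percent means stronger block of ClC-1 iodide influx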
The depositor's hits bear a star.

How did Cc1cc(N2CCOCC2)cc(C)[n+]1[O-] do in these assays?
ANO1 block: 25*; CHOP inhibitor: 1.8; UPR XBP1 act: -0.3; TMEM16A act: inactive; UPR CHOP act: -1.3; TMEM16A reconf: inactive; TMEM16A Ca cntr: inactive; YFP-HEK293 quench: -0.95; ClC-1 inh: -10.0

Results for CN(CCCC(=O)Nc1ccncc1)S(=O)(=O)c1ccc(Cl)cc1 ?
ANO1 block: 100*; UPR XBP1 act: -3.2; TMEM16A act: inactive; UPR CHOP act: 2.9; TMEM16A reconf: inactive; TMEM16A Ca cntr: inactive; YFP-HEK293 quench: -0.917; ClC-1 inh: -23.0

How did CCCCn1c(N)c(N(CCOC)C(=O)c2cccc(S(=O)(=O)N(C)c3ccc(C)cc3)c2)c(=O)[nH]c1=O do in these assays?
ANO1 block: inactive; UPR XBP1 act: 1.1; TMEM16A act: inactive; UPR CHOP act: 0.1

Results for O=C(Nc1ccc(Cc2nc3ccccc3s2)cc1)c1ccncc1 ?
Hep lipid drop: -3.7; ANO1 block: 25*; UPR XBP1 act: 0.9; TMEM16A act: inactive; UPR CHOP act: 3.4; TMEM16A reconf: 17.0%*; TMEM16A Ca cntr: inactive; YFP-HEK293 quench: -0.984; ClC-1 inh: -11.5

What do the screens show for `Cc1cc(C)c(S(=O)(=O)N2CCN(C(=O)CCn3nc(C)c(C)c3C)CC2)c(C)c1`?
Hep lipid drop: -24.6; ANO1 block: inactive; UPR XBP1 act: 1.9; TMEM16A act: inactive; UPR CHOP act: 0.8

What do the screens show for `Cc1ccc(-n2nc(C(=O)N3CCOCC3)cc2-c2ccc(Cl)cc2)cc1`?
Hep lipid drop: -12.8; ANO1 block: inactive; CHOP inhibitor: 45.9; UPR XBP1 act: -7.3; TMEM16A act: inactive; UPR CHOP act: 0.7

What do the screens show for `COCc1nc(-c2ccc(-c3ccc(OC)cc3)nc2OC)no1`?
Hep lipid drop: -4.6; ANO1 block: inactive; CHOP inhibitor: 31.1; UPR XBP1 act: 4.0; TMEM16A act: inactive; UPR CHOP act: 3.0

Results for O=C(Cn1cnc2ccccc21)Nc1ccc(SC(F)F)cc1 ?
Hep lipid drop: 26.6; ANO1 block: 25*; CHOP inhibitor: 51.5; UPR XBP1 act: 1.1; TMEM16A act: inactive; UPR CHOP act: -0.4; TMEM16A reconf: 20.5%*; TMEM16A Ca cntr: inactive; YFP-HEK293 quench: -0.895; ClC-1 inh: -20.0

What do the screens show for `COc1ccc([C@]2(C(C)C)ON(c3ccccc3C(F)(F)F)C2=O)cc1`?
UPR XBP1 act: -0.9; TMEM16A act: inactive; UPR CHOP act: 1.8

What do the screens show for `Cc1ccc(C(c2nnnn2C2CCCCC2)N(C)C2CCCCC2)cc1` (stereo not given)?
Hep lipid drop: -32.1; ANO1 block: 25*; CHOP inhibitor: 62.8; UPR XBP1 act: -5.7; TMEM16A act: inactive; UPR CHOP act: -1.4; TMEM16A reconf: inactive; TMEM16A Ca cntr: inactive; YFP-HEK293 quench: -1.12; ClC-1 inh: -8.0

Results for COc1ccc(C(=O)C(C)OC(=O)COc2ccccc2)cc1 (stereo not given) ?
UPR XBP1 act: -1.1; TMEM16A act: inactive; UPR CHOP act: 2.0
